Screening results (PubChem)
The list is not random: actives were taken first. Their share in the collection is about 1.9%.
HCV core dimer – blocks dimerization of HCV core protein; inhibition, % at 5 µM; AID 1899; TR-FRET GST/Flag-core106 dimerization, 1536-well; hit rate 0.33% among 300,000;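 active means inhibition above the mean of all tested compounds plus 3 SD, set per screening campaign, cut at about 45% in these data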
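Assay system: GST-tagged and Flag-tagged HCV core protein residues 1-106 / Times: compound-protein-antibody incubation 4 h at 22.5 °C / Signal: time-resolved FRET, ex 340 nm, em 617 and 671 nm / Evaluation: % inhibition based on acceptor/donor emission ratio / Benchmarks: wells lacking GST-core106 and wells with excess unlabelled core106 / Repeats: singlicate, one well per compound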
DSG3 Ab inh – inhibitors of pemphigus antibody binding to human desmoglein-3; P32926; binding (percent of control), % at 10 µM; DSG3-coupled beads, scFv-anti-DSG3-GFP binding, flow cytometry; hits give low values; AID 588358; hit rate 0.48% among 310,000;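 active means binding more than 3 SD below its plate's average and above zero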;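 further: hits lower antibody fragment binding to DSG3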
Tb MetRS inh – Trypanosoma brucei MetRS inhibition; purified T. brucei MetRS, ATP depletion, Kinase-Glo luminescence; inhibition, % at 11.9 µM; hit rate 0.4% among 360,000; AID 624268;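 active means inhibition above a per-plate cutoff of the control wells' mean inhibition plus 3 SD, cut at about 5.5% in these data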;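 further: 0% = DMSO wells median and 100% = median of wells with control inhibitor compound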
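Measured by: Kinase-Glo luciferase luminescence reporting remaining unconsumed ATP. Material: purified T. brucei MetRS enzyme. Doses: 11.9 µM compound single dose, 0.9% DMSO. Medium: HEPES buffer containing pyrophosphatase, BSA, spermine, DTT. Times: 15 min preincubation, 2 h reaction, all 25 °C. Reagent: methionine, ATP and bulk E. coli tRNA.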
NadD block – blocks S. aureus nicotinate mononucleotide adenylyltransferase; purified NadD enzyme, colorimetric absorbance read-out; inhibition, % at 20 µM; hit rate 0.78% among 360,000; AID 602399; in the data active means inhibition above about 26%
Rce1 inhib – yeast Ras-converting enzyme inhibition | yeast membranes, quenched prenylated peptide cleavage fluorescence | calls only | hit rate 0.27% among 290,000;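 active means fall in fluorescence gain of 50% or more versus controls, with final raw signal at or below 3038400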;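 further: plate controls were neutral control wells for no effect and wells lacking membranes for full effect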
Starred values were filed as active, the others as inactive; i = inactive; ? = inconclusive; . = no result given; + = active, no number.

SMILES	HCV core dimer	DSG3 Ab inh	Tb MetRS inh	NadD block	Rce1 inhib
NNc1nc2c(-c3ccc(F)cc3)nnn2c2ccccc12	-3	85	0	10	i
COc1ccc(N2Cc3cccc(C(=O)O)c3C2=O)cc1	48*	100	1	0	i
Cc1cc(=O)oc2cc(NC(=O)c3cccc(Br)c3)ccc12	-1	99	0	10	i
Cc1cc(N2C(=O)C3C4C=CC(C4)C3C2=O)ccc1NC(=O)c1cccs1 (configuration not stated)	0	112	-1	-1	+
COc1ccccc1C(=O)NCCC(=O)N(C)CC(=O)Nc1ccc(C)cc1	-2	101	0	2	i
CN(C(=O)COC(=O)c1cc([N+](=O)[O-])ccc1Sc1ccccc1)C1CCS(=O)(=O)C1 (configuration not stated)	2	102	-1	4	+
O=C(Cn1ccccc1=S)c1ccc(Cl)c(Cl)c1	0	107	0	2	i
O=C(O)CCCN1C(=O)/C(=C/c2ccc(-c3nc4ccccc4s3)o2)SC1=S	25	89*	-1	11	i
O=C(CSc1ccc(C(F)(F)F)cc1[N+](=O)[O-])Nc1ccccc1	-6	102	7.6*	-4	.
Clc1cccc(C2Nc3cccc4cccc(c34)N2)c1	47*	120	0	27*	i
COC(=O)c1cc(/C=C/c2ccccc2)on1	3	-27*	-1	-5	i
Cc1ccc(NC(=O)CSCC(=O)Nc2nnc(C3CC3)s2)cc1	-1	99	0	1	i
CCOc1ccc2nc(SCC(=O)NC(=O)NCc3ccco3)sc2c1	13	?	-1	7	i
COC(=O)C1CCCN1S(=O)(=O)c1ccc2ccccc2c1 (configuration not stated)	2	95	-2	-4	+
COc1ccc(-c2cc(C(F)(F)F)n3nc(C(=O)N4CCCCC4)cc3n2)cc1	8	103	-1	-2	i
COc1ccc(/C=C(/NC(=O)c2ccccc2)C(=O)NC(Cc2c[nH]c3ccccc23)C(=O)O)cc1 (configuration not stated)	.	113	0	4	i
COc1ccc(Cl)cc1NC(=O)c1cc(-c2ccco2)on1	63*	107	0	18	i
Cc1nc2ccccc2c(=O)n1/N=C/c1ccc(O)c(O)c1O	0	92	0	33*	i
Cc1ccc(OC(=O)c2cccc(S(=O)(=O)N(C)C)c2)c(-n2nc3ccccc3n2)c1	-5	.	-1	-6	i
O=C(COC(=O)c1ccco1)Nc1nc2c(F)c(F)c(F)cc2s1	4	114	-1	-1	.
Cc1ccc(C(=O)Nc2nc(-c3ccccn3)cs2)o1	14	90	0	7	i
CCSc1nnc(NC(=O)CSc2c(Cl)cccc2Cl)s1	-3	91	0	2	i
O=C(CSc1nc2ccccc2s1)N1N=C(c2cccs2)CC1c1ccc(F)cc1 (configuration not stated)	19	108	-1	0	+
CCN(CCCNC(=O)C1CCC(=O)N1Cc1ccccc1Cl)c1cccc(C)c1 (configuration not stated)	-5	78*	0	-9	i
CCn1cc(/C=C(\NC(=O)c2ccc(OC)cc2)C(=O)N2CCN(C)CC2)c2ccccc21	.	.	1	-3	i
SMILES	HCV core dimer	DSG3 Ab inh	Tb MetRS inh	NadD block	Rce1 inhib
Nc1c(C(=O)NCc2ccccc2)sc2nc(N3CCOCC3)c3c(c12)CCCC3	10	.	-1	10	+
O=C(NCCNc1ccc(Cl)cc1[N+](=O)[O-])c1ccccc1F	1	101	2	-7	i
Cc1ccc2ccccc2c1C(O)c1ncc(-c2ccc(C(F)(F)F)cc2)[nH]1 (configuration not stated)	.	.	1	7	.
Cc1cc(C)c(NC(=O)c2ccoc2C)c(C)c1	-4	98	0	-2	i
N#CC(c1ccccn1)c1ncc(C(F)(F)F)cc1Cl (configuration not stated)	1	93	-1	-3	i
N#C/C(=C\c1ccccc1OCc1ccc(C(=O)O)cc1)C(=O)Nc1ccc(O)cc1	8	99	0	2	i
CCCCCCc1cc2cc(C(=O)OCC)c(=O)oc2cc1O	5	98	-1	15	i
Cn1cc(C(=O)NCCN2CCN(c3cccc(Cl)c3)CC2)c2c3ccccc3n(C)c2c1=O	-2	117	0	-11	i
CCN(CC)C(=O)C1CCCN(Cc2ccccc2C(F)(F)F)C1 (configuration not stated)	-1	99	0	-1	i
Cc1cc(Cl)ccc1N=c1ssnc1Cl	-6	53*	-1	28	i
O=S(=O)(c1cccc(C(F)(F)F)c1)N1CCC(c2nc3ccccc3[nH]2)CC1	-4	102	1	3	i
Cc1ccc(S(=O)(=O)N/N=C/c2c[nH]c3ccccc23)cc1	-2	96	0	-4	i
COc1ccc(/C=C2\CN(Cc3ccccc3)C/C(=C\c3ccc(OC)cc3OC)C2=O)c(OC)c1	49*	98	0	29*	i
Cc1cc(C)c(-c2cc(NC(=O)COC(=O)c3ccc(NC(=O)CC#N)cc3)n(-c3ccccc3)n2)cc1C	16	104	0	54*	i
CC(CCc1ccccc1)NCC(O)c1ccc(O)c(C(N)=O)c1 (configuration not stated)	-4	.	0	-1	+
COc1ccc(OC)c(NC(=O)C(C#N)=Cc2ccco2)c1	.	88	0	-4	.
O=C(CCN1C(=O)/C(=C/C=C/c2ccccc2)SC1=S)Nc1nc2ccccc2s1	44	92	1	42*	.
CCCCCC(=O)Nc1cccc(C2=NOC3(C2)C[C@@H](C(N)=O)N(C(=O)Cc2ccc([N+](=O)[O-])cc2)C3)c1 (some centres not stated)	6	102	0	9	i
Cc1cc(C)cc(Nc2nc(-c3ccc(S(=O)(=O)N4CCCC4)cc3)cs2)c1	8	99	-1	17	+
CC(=O)c1ccc(-c2ccc(C(=O)N3CCC(C(N)=O)CC3)o2)cc1	-4	121	0	2	+
Cc1cc(C)n2nc3nc(N4CCCC4)nc(-c4ccccc4)c3c2n1	48*	.	-1	22	i
Cc1cc(Cn2nc(-c3ccccc3)cc2C(=O)NCc2cccc(C(F)(F)F)c2)on1	-2	.	1	-5	i
C[C@@H]1CCCCO[C@H](CN(C)C(=O)Nc2ccc(F)cc2)[C@@H](C)CN([C@H](C)CO)C(=O)c2cc(NC(=O)c3ccccc3)ccc2O1	.	100	-1	5	.
COc1ccc(C2Nc3cccc4cccc(c34)N2)cc1	-26	89	0	39*	i
CC1(C)CC(=O)C=C(c2cc3ccccc3s2)C1	-13	85*	0	0	i
